According to ChEMBL document CHEMBL3085648, “Enhancement of kinase selectivity in a potent class of arylamide FMS inhibitors” (Bioorg Med Chem Lett, 2013):

Key:
[1] = Metabolic stability in mouse liver microsomes assessed as compound remaining after 10 mins; format: ADME, Microsome; details: for remaining at 10 min: liver microsomes, read-out: Stability
In short: (§1)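 Compound was incubated with human, mouse or rat liver microsomal preparations. Stability is the percent of compound remaining after 10 min.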

[2] = Metabolic stability in human liver microsomes assessed as compound remaining after 10 mins; format: ADME; details: liver microsomes, read-out: Stability; in short: as §1
[3] = target: T1, Macrophage colony-stimulating factor 1 receptor (Mus musculus, UniProt P09581); assay: Inhibition of FMS in mouse BMDM cells; format: cell-based
T1 sequence (P09581 whole entry): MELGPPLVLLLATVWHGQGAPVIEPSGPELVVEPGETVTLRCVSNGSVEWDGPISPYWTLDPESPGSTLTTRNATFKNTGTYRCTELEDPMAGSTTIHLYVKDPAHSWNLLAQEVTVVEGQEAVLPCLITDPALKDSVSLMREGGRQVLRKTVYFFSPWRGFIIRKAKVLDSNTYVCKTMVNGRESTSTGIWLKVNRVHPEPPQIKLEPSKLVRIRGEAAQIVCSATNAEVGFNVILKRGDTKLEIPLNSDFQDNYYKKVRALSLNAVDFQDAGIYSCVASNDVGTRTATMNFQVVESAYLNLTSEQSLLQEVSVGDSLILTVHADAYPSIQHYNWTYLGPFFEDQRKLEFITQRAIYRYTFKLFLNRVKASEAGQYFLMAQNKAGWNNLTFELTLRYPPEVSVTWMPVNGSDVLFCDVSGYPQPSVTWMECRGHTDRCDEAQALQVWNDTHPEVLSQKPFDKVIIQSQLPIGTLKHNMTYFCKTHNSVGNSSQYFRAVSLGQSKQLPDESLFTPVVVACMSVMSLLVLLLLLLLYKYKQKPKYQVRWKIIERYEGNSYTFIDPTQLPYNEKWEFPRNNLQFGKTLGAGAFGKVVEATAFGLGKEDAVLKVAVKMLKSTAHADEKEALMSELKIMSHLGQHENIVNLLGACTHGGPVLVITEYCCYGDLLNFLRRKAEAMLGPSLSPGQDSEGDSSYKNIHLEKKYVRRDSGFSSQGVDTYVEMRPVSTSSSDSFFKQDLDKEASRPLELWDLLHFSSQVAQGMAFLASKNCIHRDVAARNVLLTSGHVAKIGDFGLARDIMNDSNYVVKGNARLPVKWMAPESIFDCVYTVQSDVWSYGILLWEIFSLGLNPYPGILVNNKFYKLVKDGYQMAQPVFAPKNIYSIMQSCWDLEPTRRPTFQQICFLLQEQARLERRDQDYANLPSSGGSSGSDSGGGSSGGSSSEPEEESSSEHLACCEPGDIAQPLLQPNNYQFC

[4] = target: Mast/stem cell growth factor receptor Kit (Homo sapiens, UniProt P10721); assay: Inhibition of KIT (unknown origin)
[5] = Metabolic stability in rat liver microsomes assessed as compound remaining after 10 mins; format: ADME; details: read-out: Stability; in short: as §1
[6] = tested on: Mus musculus; assay: Inhibition of CSF-1-induced c-fos gene expression in mouse spleen at 30 mg/kg, po after 6 hrs; format: functional
In short: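 In the mouse pharmacodynamic model, compound was given orally. Spleen c-fos mRNA induced by an iv injection of CSF-1 was measured 6 or 8 h after dosing.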

[7] = tested on: Mo7e; assay: Selectivity ratio of IC50 for KIT in human Mo7e cells to IC50 for FMS in mouse BMDM cells; format: cell-based
In short: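 Cellular selectivity was calculated as Mo7e IC50 divided by BMDM IC50. Mo7e IC50 came from SCF-dependent proliferation of Mo7e leukemia cells. BMDM IC50 came from proliferation of murine bone marrow-derived macrophages.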

Mast/stem cell growth factor receptor Kit, sequence (P10721 whole entry): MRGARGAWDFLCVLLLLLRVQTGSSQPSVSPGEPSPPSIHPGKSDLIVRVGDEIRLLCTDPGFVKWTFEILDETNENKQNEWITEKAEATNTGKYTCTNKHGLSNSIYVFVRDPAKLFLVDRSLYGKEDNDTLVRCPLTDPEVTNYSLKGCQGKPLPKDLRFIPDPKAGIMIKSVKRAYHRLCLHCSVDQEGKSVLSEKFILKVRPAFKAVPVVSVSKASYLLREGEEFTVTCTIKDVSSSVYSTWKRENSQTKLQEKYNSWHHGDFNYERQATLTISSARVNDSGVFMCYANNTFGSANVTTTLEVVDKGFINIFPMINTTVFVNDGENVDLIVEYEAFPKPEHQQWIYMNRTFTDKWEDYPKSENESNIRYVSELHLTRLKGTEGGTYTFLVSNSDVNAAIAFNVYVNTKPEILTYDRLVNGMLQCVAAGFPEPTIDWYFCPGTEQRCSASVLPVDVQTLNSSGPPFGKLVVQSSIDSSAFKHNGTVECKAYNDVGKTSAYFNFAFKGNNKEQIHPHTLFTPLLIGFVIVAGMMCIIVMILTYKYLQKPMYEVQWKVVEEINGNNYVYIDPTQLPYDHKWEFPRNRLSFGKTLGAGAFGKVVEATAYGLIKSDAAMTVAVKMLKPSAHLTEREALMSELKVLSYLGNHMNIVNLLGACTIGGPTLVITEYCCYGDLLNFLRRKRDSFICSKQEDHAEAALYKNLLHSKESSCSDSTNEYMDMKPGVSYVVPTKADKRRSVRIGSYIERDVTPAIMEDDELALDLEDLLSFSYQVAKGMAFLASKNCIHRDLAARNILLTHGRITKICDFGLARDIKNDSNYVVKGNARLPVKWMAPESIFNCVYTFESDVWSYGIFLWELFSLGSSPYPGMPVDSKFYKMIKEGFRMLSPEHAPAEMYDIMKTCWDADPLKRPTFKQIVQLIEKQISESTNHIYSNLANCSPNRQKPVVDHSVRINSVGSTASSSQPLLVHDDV

| Compound | remaining at 10 min [1] | remaining at 10 min [2] | IC50 [3] | remaining at 10 min [5] | also measured |
| --- | --- | --- | --- | --- | --- |
| N#Cc1cnc(C(=O)Nc2ccc(CN3CCOCC3)cc2C2=CCCCC2)[nH]1 | 5% | 71% | 20 nM |  |  |
| CC1(C)CC=C(c2cc(C(=O)O)ccc2NC(=O)c2nc(C#N)c[nH]2)CC1 |  |  | > 300 nM |  |  |
| COCCN1CCN(C(C)(C)c2ccc(NC(=O)c3nc(C#N)c[nH]3)c(C3=CCC(C)(C)CC3)c2)CC1 | 73% | 72% |  | 40% | IC50 [4]: 210 nM |
| CCN1CCN(C(C)(C)c2ccc(NC(=O)c3nc(C#N)c[nH]3)c(C3=CCC(C)(C)CC3)c2)CC1 | 84% | 108% |  | 32% | IC50 [4]: 50 nM |
| CC1(C)CC=C(c2cc(C(C)(C)OCCN3CCCC3)ccc2NC(=O)c2nc(C#N)c[nH]2)CC1 |  |  |  |  | IC50 [4]: 25 nM |
| CC1(C)CC=C(c2cc(C(C)(C)N3CCS(=O)(=O)CC3)ccc2NC(=O)c2nc(C#N)c[nH]2)CC1 | 84% | 112% |  | 98% | IC50 [4]: 250 nM; inhibition in vivo at 30 mg/kg [6]: 8% |
| CC1(C)CC=C(c2cc(S(N)(=O)=O)ccc2NC(=O)c2nc(C#N)c[nH]2)CC1 |  |  | > 150 nM |  |  |
| CC1(C)CC=C(c2cc(C(C)(C)OCCN3CCOCC3)ccc2NC(=O)c2nc(C#N)c[nH]2)CC1 | 93% | 38% |  | 44% | IC50 [4]: 57 nM |
| N#Cc1c[nH]c(C(=O)Nc2ccc(C(N)=O)cc2C2=CCCCC2)n1 |  |  | 34 nM |  |  |
| CC1(C)CC=C(c2cc(C(N)=O)ccc2NC(=O)c2nc(C#N)c[nH]2)CC1 |  |  | 32 nM |  |  |
| CN(CCS(C)(=O)=O)C(C)(C)c1ccc(NC(=O)c2nc(C#N)c[nH]2)c(C2=CCC(C)(C)CC2)c1 |  |  | 21 nM |  |  |
| CC1(C)CC=C(c2cc(CCN3CCOCC3)ccc2NC(=O)c2ncc(C#N)[nH]2)CC1 | 49% | 66% |  |  |  |
| CC1(C)CC=C(c2cc(-c3nnn[nH]3)ccc2NC(=O)c2ncc(C#N)[nH]2)CC1 |  |  | > 300 nM |  |  |
| COCCNC(C)(C)c1ccc(NC(=O)c2nc(C#N)c[nH]2)c(C2=CCC(C)(C)CC2)c1 | 50% | 79% |  | 78% | IC50 [4]: 42 nM |
| CC1(C)CC=C(c2cc(S(C)(=O)=O)ccc2NC(=O)c2nc(C#N)c[nH]2)CC1 |  |  | 59 nM |  |  |
| CC1(C)CC=C(c2cc(CCS(=O)(=O)NN)ccc2NC(=O)c2nc(C#N)c[nH]2)CC1 |  |  | 21 nM |  |  |
| CC1(C)CC=C(c2cc(C(C)(C)CO)ccc2NC(=O)c2nc(C#N)c[nH]2)CC1 |  |  | 33 nM |  |  |
| CC1(C)CC=C(c2cc(C(C)(C)O)ccc2NC(=O)c2nc(C#N)c[nH]2)CC1 |  | 110% | 25 nM | 96% | Stability ([1]; microsomes, 10 min): 124% |
| CC1(C)CC=C(c2cc(C(C)(C)NCCO)ccc2NC(=O)c2nc(C#N)c[nH]2)CC1 |  |  | 7.8 nM |  | Ratio IC50 [7]: 32 |
| CC1(C)CC=C(c2cc(CN3CCN(CCO)CC3)ccc2NC(=O)c2nc(C#N)c[nH]2)CC1 | 79% | 101% |  | 2% |  |
| N#Cc1c[nH]c(C(=O)Nc2ccc(CCS(N)(=O)=O)cc2C2=CCCCC2)n1 |  |  | 54 nM |  |  |
| COCCN(C)C(C)(C)c1ccc(NC(=O)c2nc(C#N)c[nH]2)c(C2=CCC(C)(C)CC2)c1 |  | 11% |  | 13% |  |
| N#Cc1c[nH]c(C(=O)Nc2ccc(S(=O)(=O)N3CCOCC3)cc2C2=CCCCC2)n1 |  |  | 210 nM |  |  |
